Measured values as given in the EternaBench riboswitch data.

System: MS2 coat protein
Test: apparent Kd, MS2 coat protein; higher = weaker binding; RNA-MaP array; FMN 200 µM where present
How it was run: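 Each design was made on Illumina sequencing-chip clusters by stalled E. coli RNA polymerase and titrated with SNAP-549-labelled MS2 coat protein from 0.7 or 1.5 nM, doubling to 3 µM, in the absence and then the presence of constant ligand. The buffer was 100 mM Tris-HCl pH 7.5, 80 mM KCl, 4 mM MgCl2, BSA, DTT, yeast tRNA and Tween-20. The apparent Kd is the median of filtered per-cluster fits of binding curves, with green signal normalised to red-channel RNA signal and control-cluster median Fmax.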

[1] = designed as: ON switch for flavin mononucleotide, no ligand
[2] = ligand present: flavin mononucleotide, designed as: ON switch for flavin mononucleotide
[3] = designed as: OFF switch for flavin mononucleotide, no ligand
[4] = ligand present: flavin mononucleotide, designed as: OFF switch for flavin mononucleotide

| Sequence | apparent Kd [1] [nM] | apparent Kd [2] [nM] | apparent Kd [3] [nM] | apparent Kd [4] [nM] |
| --- | --- | --- | --- | --- |
| UUGGACGUCGUAGGAUAUGUAGGAUAUUGCUACAUGAGGAUCACCCAUGUUGACAUGGAAGAAGGACAGAAGGACGAUGUCCAU | 43.8 | 5.59 |  |  |
| GCGUUGUCAGGAUAUUAUCCGUGGACAAUAGUCAGACACGGUAAGAAGGGACAUGAGGAUCACCCAUGUCCUCA |  |  | 17.6 | 27.1 |
| AACCUACAUGAGGAUCACCCAUGUAUCUGAGGCACAGGAUAUCGACAGGCAAGACACCUGCGAGAAGGGUGACCUC | 94 | 39.9 |  |  |
| GGGUACAUCGGAGGAUAUCGUGUAAAUACAUGAGGAUCACCCAUGUCGAUGGAGACAUCGGAGAUUGAGAAGGCCGAUGUACCG | 123 | 8.12 |  |  |
| AAGCUGGUAGGAUAUACUAGGGCAACUAAUGCGCCGAUAGGACAUGAGGAUCACCCAUGUAGAAGGGCCAGAAA |  |  | 80.1 | 93.1 |
| CACAGGGAUUCAGGAUAUAUUAGCCGAGGCCGCGUAGAAGGGAAAUCCUGACAUGAGGAUCACCCAUGUUGACCCGCCUUCCAU | 52.8 | 62.5 |  |  |
| UUACCUUAUGAGAAGGCGAUCAUGAAACAUGAUCGAGGAUAUCAUGUAAACAUGAGGAUCACCCAUGUAUGGGUAUUAUGGUAA | 213 | 28.5 |  |  |
| GCAGCGUAUGUAGGAUAUCGGUCAGUUUCUGAUCGAGAAGGACAUGAGGAUCACCCAUGUAAAAUACCGACUUUGUCGGGCUGC |  |  | 6.43 | 8.11 |
| GGGUAGUGAGGAUAUCGUUGUUAGGAGGAGUAGGUAGGAGGCGAGAAGGCACAUGAGGAUCACCCAUGUAUGAG |  |  | 29.2 | 30.4 |
| GGACGUCACAUGAACAUGAGGAUCACCCAUGUAAAUUCUCAUGAGGAUAUGGAACCUAAUUGGUUCCAGAAGGCGUGGACGUCC | 849 | 489 |  |  |
| UGUCGCAGCAGAGGAUAUUACAUGAGGAUCACCCAUGUAUGAACCAAUAGCUGGAAACAGCAAUGUAAGAAGGCUGCUCCGACA |  |  | 11.7 | 128 |
| CAGUAGAUCCGAGGAUAUACAAUCCGGAAACGGUACAUGAGGAUCACCCAUGUAGAAGGCGGAUCUACAGGUACUAAAGUACCC |  |  | 5.99 | 7.8 |
| UUUGAUUAUGUGAGGAUAUACUGUUUGUAUUGAUUGUAGAAGGUACAUGAGGAUCACCCAUGUUUUGUAUUUAU |  |  | 18.6 | 19.4 |
| AAUUACAUGUAGAAGGUACUUAAUUAAGUGUUGUAAGGAUAUACCAAUUUAUUAGAUUUAAAGAUACAUGAGGAUCACCCAUGU | 12.1 | 9.76 |  |  |
| AAUAGCUGAGGAUAUACAUGAGGAUCACCCAUGUAUUAGUAGGCUGGGAAUAAAUCGUGUAGAAGGCAGGAUGA |  |  | 16 | 27.2 |
| GGCGGCGCGGGCCACCGCAAAACCAGAAGGACAUGAGGAUCACCCAUGUAACAAAACAGGGCGGUGUAGGAUAUGGCAGACCCG |  |  | 14.2 | 25 |
| AAUUACAUGUAGAAGGUACUUAAUUAAGUGUUGUAAGGAUAUACCAAUUUAUUAGUUUUAAAGAUACAUGAGGAUCACCCAUGU | 10.6 | 9.2 |  |  |
| UGGUACUAGGGAGGAUAUGGGAAGAUACAUGAGGAUCACCCAUGUUUAAGAAUGCCGAGAGGCGACUAGAAGGCCCUAGUACCU | 311 | 15.3 |  |  |
| CAGUCUACAGGAUAUACAUGAGGAUCACCCAUGUGUAUUCACUUUCAGUAGUCCAUAUGUAGAAGGGUAGACUG |  |  | 15.9 | 22.5 |
| GGCUGGUGACAGCAUCCAUCAAAACAUGAGGAUCACCCAUGUAGAAGGCUGUACGGUUACCGUACAGAGGAUAUACAAUGAUGA |  |  | 14.5 | 24.2 |
| UAAGUUUAGGUAGGAUAUACUUUAAAUUUCUCUAUCCAUACAUGAGGAUCACCCAUGUUUACAUUGUAGAAGGACCACUAUGUU |  |  | 24.6 | 20.4 |
| UAAGUUGAGGAGAAGGGAGCACAUGAGGAUCACCCAUGUGGUUCUUUGUGCUCAGGAUAUCCAUGGAGCGCCGACGCGUUCCCG |  |  | 89.2 | 15.6 |
| UGUGUGUGGGCAGGAUAUGCGUGAAGAUGUAUGAUGUAGUGUGAUGUAACAUGAGGAUCACCCAUGUAGAAGGGCCGGUGUGUG |  |  | 124 | 129 |
| GUUAUUAACAAGAAGGCAUACAUGAGGAUCACCCAUGUUCUACAUGGAUAAUGAGGAUAUUGCUAAUACAUGAGGAUCACCCAU |  |  | 48.8 | 53.8 |
| CUCAAACAUGAGGAUCACCCAUGUGUUGUCAUGGGAGGAUAUCUAAGUUCAUUGUAUUCGGGAGAAGGCCUAUGUC | 503 | 46.5 |  |  |
| AGAAAACAGGAGAAGGGCCCACGUGAACCUCCAUAUCUGCGAAACAUGAGGAUCACCCAUGUGAGGCAGGAUAUCCAAUUACUU |  |  | 9.32 | 38.7 |
| UGACGGAGCAGAGGAUAUUACAUGAGGAUCACCCAUGUAUGAACCAAUAGCUGGAAACAGCAAUGUAAGAAGGCUGCUCCGACA |  |  | 11.6 | 147 |
